Measured values from the array DNA melting data of Ke et al. (doi:10.1101/2024.01.08.574731).

How the values were obtained:
[1] = melting temperature; fluorescence melt of hairpins on a sequencing array, two-state fit, raised by 9.35 °C to match UV melts; conditions: sodium 0.088 M
Procedure, shortened: (§1)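 Folding enthalpy and melting temperature come from bootstrapped two-state fits to Cy3 fluorescence of library hairpins carrying annealed Cy3 and quencher oligos on a sequenced MiSeq flow cell. Imaging was done in 50 mM Na-HEPES pH 8.0, 25 mM NaCl, stepping by 2.5 °C up to 60 °C, and signals were normalised to pre-quench Cy3 and to control constructs. Results of four replicates were combined by inverse variance, and fitted temperatures were raised by 9.35 °C to match UV melts.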

[2] = folding enthalpy; higher = less favourable; fluorescence melt of hairpins on a sequencing array, two-state fit; conditions: sodium 0.088 M
Procedure, shortened: as §1

| Sequence | Tm [1] | folding enthalpy [2] |
| --- | --- | --- |
| GTTCGAGGAAACTTGAGC (.((.((....)).)).) | 29.9 °C | -20.3 kcal/mol |
| CGGCTCGGAAACGAACCG (((.(((....))).))) | 51 °C | -44.5 kcal/mol |
| GGCACCGAAAGGTTCGCC ((((((....)))..))) | 47.7 °C | -20 kcal/mol |
| GCCTCTCGAAAGAGGGC (((.(((....)))))) | 54.4 °C | -30.6 kcal/mol |
| GAAATTGGAAACAGTTTC ((((.((....)).)))) | 34.2 °C | -26.4 kcal/mol |
| GTGTATCGAAAGATCCAC (((.(((....))).))) | 41.2 °C | -33.5 kcal/mol |
| GCGAGTTCGAAAGAACGC (((..(((....)))))) | 49.5 °C | -11.8 kcal/mol |
| GATCGGGAGACCGATC ((((((....)))))) | 63.8 °C | -32.6 kcal/mol |
| ATGAGGAAACTCAT (((((....))))) | 39.6 °C | -17.6 kcal/mol |
| GCTGGCGAAAGCCGAGC ((((((....))).))) | 65.3 °C | -23.5 kcal/mol |
| CGCGCGGAAACGCACGCG ((((((....)))..))) | 57.1 °C | -22.1 kcal/mol |
| GGGCTCGAAAGAGGGCCC ((((((....)))..))) | 54.6 °C | -39.4 kcal/mol |
| GCATACGAAAGTAGATGC ((((((....)))..))) | 41.1 °C | -27.1 kcal/mol |
| GCTAGAGGAAACTCTGGC ((.((((....)))).)) | 48 °C | -37.9 kcal/mol |
| GTTACGGCGAAAGCCAAC (((..(((....)))))) | 25 °C | -8.79 kcal/mol |
| GCCGCGCCGAAAGGCGGC (((..(((....)))))) | 67.6 °C | -9.11 kcal/mol |
| GAATGTGGAAACACATTC (((((((....))))))) | 59.4 °C | -38.6 kcal/mol |
| GTTCCGGGAAACCGAAAC (((.(((....))).))) | 38.5 °C | -25 kcal/mol |
| GCATTTGGAAACAGATGC ((((.((....)).)))) | 44 °C | -33.4 kcal/mol |

| Sequence | Tm [1] | folding enthalpy [2] |
| --- | --- | --- |
| GATCACAATGTGATC ((((((...)))))) | 55.6 °C | -36.8 kcal/mol |
| GTCGTTCGAAAGAAGAC (((.(((....)))))) | 35.6 °C | -21.2 kcal/mol |
| GACGTCCGAAAGGAAGTC (((.(((....))).))) | 54.7 °C | -34.7 kcal/mol |
| GTCTCCCGAAAGGGCGAC (((.(((....))).))) | 53.2 °C | -30.8 kcal/mol |
| GATCATGAGATGATC ((((((...)))))) | 43.4 °C | -32.5 kcal/mol |
| GATCTGAACCAGATC ((((((...)))))) | 46 °C | -34.6 kcal/mol |
| GATCCTGTCGAGGATC ((((((....)))))) | 57.2 °C | -36.3 kcal/mol |
| GATCATCCCTATGATC ((((((....)))))) | 47.5 °C | -37.4 kcal/mol |
| GCCGGTGCGAAAGCAGGC (((..(((....)))))) | 56.8 °C | -17.1 kcal/mol |
| GATCGCCCAAGCGATC ((((((....)))))) | 66.7 °C | -23 kcal/mol |
| GGAACCCGAAAGGGATCC (((.(((....))).))) | 54.5 °C | -28 kcal/mol |
| GCACACGAAAGTGGATGC ((((((....)))..))) | 45.6 °C | -17.9 kcal/mol |
| CGCGGAAAAGTCCGCG ((((((....)))))) | 60.9 °C | -38.4 kcal/mol |
| GACGTTACGAAAGTAGTC (((..(((....)))))) | 44.2 °C | -27.2 kcal/mol |
| GTGTCAGGAAACTGACAC (((((((....))))))) | 66.4 °C | -37 kcal/mol |
| GACTTTGGAAACGAAGTC (((((.(....).))))) | 44.6 °C | -29.4 kcal/mol |
| GCATCGCGAAAGCTAGGC ((.(.((....)).).)) | 42.8 °C | -14 kcal/mol |
| GTAGACGGAAACGTCTAC (((((((....))))))) | 61.3 °C | -50.1 kcal/mol |
| GACGGAGGAAACTCCGTC (((((((....))))))) | 67.8 °C | -36.1 kcal/mol |
